Results published in article PMC3517215 (Journal of medicinal chemistry, 2011).
“And” between values parts separate entries of the source, which are not always exact repeats. Identical values can stand only once.

Molecular target: T1, human sEH (Homo sapiens, UniProt P34913)
T1 sequence (P34913 1-555): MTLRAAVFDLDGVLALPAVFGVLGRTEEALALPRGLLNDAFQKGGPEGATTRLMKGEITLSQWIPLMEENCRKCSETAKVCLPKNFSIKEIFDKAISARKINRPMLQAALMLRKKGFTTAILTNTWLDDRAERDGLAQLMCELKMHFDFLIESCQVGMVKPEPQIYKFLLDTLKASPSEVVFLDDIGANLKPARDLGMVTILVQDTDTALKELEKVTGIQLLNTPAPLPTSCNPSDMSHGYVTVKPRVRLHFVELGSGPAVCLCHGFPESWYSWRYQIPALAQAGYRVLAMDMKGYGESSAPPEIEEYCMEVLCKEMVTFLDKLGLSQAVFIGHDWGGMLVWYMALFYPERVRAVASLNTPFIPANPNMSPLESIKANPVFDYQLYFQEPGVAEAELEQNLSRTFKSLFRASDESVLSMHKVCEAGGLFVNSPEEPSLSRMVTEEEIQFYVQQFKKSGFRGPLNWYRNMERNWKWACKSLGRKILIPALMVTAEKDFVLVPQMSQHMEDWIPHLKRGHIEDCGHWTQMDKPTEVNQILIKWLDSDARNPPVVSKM
Test: Human sEH inhibition, fluorescent assay with CMNPC substrate
Format: biochemical
Procedure, shortened: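 Recombinant human sEH from baculovirus-infected Sf9 cells, purified by His-tag affinity, TEV cleavage and anion exchange. Enzyme (1 nM) preincubated 10 min with test compound (DMSO) in 25 mM Bis-Tris/HCl pH 7.0 at 30 °C, then CMNPC added (5 μM). 6-Methoxy-2-naphthaldehyde fluorescence (ex 330/em 465 nm) read over 10 min. IC50 by regression of ≥6 points (≥3 linear); mean of three runs.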

## O=C(NCCCc1ccccc1)C1CC=CCC1 (stereo not shown) [Compound 7]
  fold improvement in inhibition relative to compounds 4 or 5: > 5 fold

## COC(=O)c1ccc(CCNC(=O)C23CC4CC(CC(C4)C2)C3)cc1 [Compound 30]
  fold loss in inhibition potency relative to compound 29: > 7 fold

## O=C(NCCCCc1ccccc1)C12CC3CC(CC(C3)C1)C2 [Compound 26]
  fold decrease in inhibition potency relative to compound 19: 4–6 fold

## CC(C)(C)C1CCC(C(=O)NCCCc2ccccc2)CC1 (stereo not shown) [Compound 9]
  fold improvement over the non-substituted derivatives (4–7): 3.5–15 fold

## COC(=O)c1ccc(CNC(=O)C2CCc3ccccc3C2)cc1 (stereo not shown) [Compound 32, methyl 4-((1,2,3,4-tetrahydronaphthalene-2-carboxamido)methyl)benzoate]
  fold improvement relative to compound 29: 5 fold

## COC(=O)c1ccc2cc(NC(=O)C34CC5CC(CC(C5)C3)C4)ccc2c1 [Compound 31, methyl 6-(1-adamantanecarboxamido)naphthalene-2-carboxylate]
  fold loss in inhibition potency relative to compound 29: 7 fold and > 7 fold

## CCOC(=O)c1ccc(NC(=O)C23CC4CC(CC(C4)C2)C3)cc1 [Compound 27]
  fold better inhibition in comparison with compound 28: > 10 fold

## O=C(NCCCc1ccccc1)C1CCC(C(F)(F)F)CC1 (stereo not shown) [Compound 8]
  fold improvement over the non-substituted derivatives (4–7): 3.5–15 fold

## O=C(NCCc1ccccc1)C12CC3CC(CC(C3)C1)C2 [Compound 25]
  fold decrease in inhibition potency relative to compound 19: 4–6 fold

## O=C(NCCCc1ccccc1)C1CCc2ccccc2C1 (stereo not shown) [Compound 20]
  fold improvement in inhibition potency relative to compound 19: 3 fold

## COC(=O)c1ccc(CNC(=O)C23CC4CC(CC(C4)C2)C3)cc1 [Compound 29]
  fold better inhibition than compound 27: ~10 fold

## COC(=O)c1ccc(CNC(=O)c2ccc3ccccc3c2)cc1 [Compound 33]
  fold less potent compared to compound 32: 3 fold

## O=C(NCCCc1ccccc1)C1CCCCC1 [Compound 6]
  fold improvement in inhibition relative to compounds 4 or 5: > 5 fold
